Results collected from several papers.
Protocols differ between the studies behind these lines.
CECR2: Chromatin remodeling regulator CECR2 (CECR2, Homo sapiens, UniProt Q9BXF3)
SLC6A2: Sodium-dependent noradrenaline transporter (SLC6A2, Homo sapiens, UniProt P23975)
CASK: Peripheral plasma membrane protein CASK (CASK, Homo sapiens, UniProt O14936)

For `NS(=O)(=O)c1ccc(Nc2nc(-c3ccc(F)cc3)c3ccccc3n2)cc1`, the remaining binding was 79% (CECR2; binding, competition with immobilised ligand; 1 µM).
For `CCN1CCN(Cc2ccc(NC(=O)c3ccc(C)c(Oc4ccnc5[nH]ccc45)c3)cc2C(F)(F)F)CC1`, the inhibition was -138% (Serine/threonine-protein kinase 10 (STK10, Homo sapiens, UniProt O94804); target engagement in cells, inhibitor, chemoproteomics; A-375; 5 µM).
The ΔTm of `C[S+]([O-])c1ccc(-c2nc(-c3ccncc3)c(-c3ccc(F)cc3)[nH]2)cc1` (centres unmarked) is reported as 0.89 °C (CECR2; thermal stability, DSF; 10 µM).
`Clc1ccc(C(c2ccc(Cl)cc2)c2nnnn2CCCCN2CCC(Cc3ccc(Cl)c(Cl)c3)CC2)cc1` has an inhibition of 41.1% (SLC6A2; transporter uptake, inhibitor; HEK293; 1 µM).
With `CNC(=O)c1cc(Oc2ccc(NC(=O)Nc3ccc(Cl)c(C(F)(F)F)c3)cc2)ccn1` the inhibition was -8% (Serine/threonine-protein kinase Chk2 (CHEK2, Homo sapiens, UniProt O96017, R145W); enzyme activity, inhibitor; 0.3 µM).
The Km of `CC(C)CCC[C@@H](C)[C@H]1CC[C@H]2[C@@H]3[C@H](O)CC4=CC(=O)CC[C@]4(C)[C@H]3CC[C@]12C` is reported as 0.505 µM (7-alpha-hydroxycholest-4-en-3-one 12-alpha-hydroxylase (Homo sapiens, UniProt Q9UNU6); enzyme activity, substrate).
`CC(C)(C)c1nc(-c2cccc(NS(=O)(=O)c3c(F)cccc3F)c2F)c(-c2ccnc(N)n2)s1` gave a remaining activity of 101% (Mitotic checkpoint serine/threonine-protein kinase BUB1 beta (BUB1B, Homo sapiens, UniProt O60566); enzyme activity, inhibitor, radiometric; 1 µM).
`Cc1ccc(C(=O)Nc2ccc(CN3CCN(C)CC3)c(C(F)(F)F)c2)cc1C#Cc1cnc2cccnn12` has a remaining signal of 84% (CASK; cell-free assay; 23.5 nM).
With `Clc1ccc(C(c2ccc(Cl)cc2)c2nnnn2CCCCN2CCN(Cc3ccccc3)CC2)cc1` the inhibition was 79% (SLC6A2; transporter uptake, inhibitor; HEK293; 1 µM).
The remaining activity of `CCCOc1ccc(OC)c(F)c1C(=O)c1ccc(C(=O)N[C@@H]2CNC[C@H]2NC(=O)c2ccc3[nH]ncc3c2)cc1` is reported as 16% (cAMP-dependent protein kinase catalytic subunit PRKX (PRKX, Homo sapiens, UniProt P51817); enzyme activity, inhibitor; 0.1 µM).
With `Cc1ccc(Nc2nccc(N(C)c3ccc4c(C)n(C)nc4c3)n2)cc1S(N)(=O)=O` the inhibition was 44% (Serine/threonine-protein kinase Chk2 (CHEK2, Homo sapiens, UniProt O96017); enzyme activity, inhibitor; 10 µM).
`CC(=O)N[C@H]1CSSC[C@@H](C(=O)N[C@H](Cc2c[nH]c3ccccc23)C(N)=O)NC(=O)[C@H](Cc2ccccc2)NC(=O)[C@H](CCCNC(=N)N)NC1=O` has an Emax of 0% (Melanocortin receptor 4 (MC4R, Homo sapiens, UniProt P32245); cAMP, agonist; HEK293; 3 min).
The inhibition of `Fc1ccc(C(c2ccc(F)cc2)c2nnnn2CCCN2CCC(Cc3ccccc3)CC2)cc1` is reported as 39.7% (SLC6A2; transporter uptake, inhibitor; HEK293; 1 µM).
For `Nc1ncnc2occ(-c3ccc(NC(=O)Nc4cc(C(F)(F)F)ccc4F)cc3)c12`, the remaining signal was 56% (CASK; cell-free assay; 20 µM).
